The results in this text go back to ChEMBL document CHEMBL4387710, “Fragment-Based Discovery of an Apolipoprotein E4 (apoE4) Stabilizer” (J Med Chem, 2019).

The source made the active and inactive calls. No cut-off for these calls is given here.

In data set [1] the test system is Astrocyte. Kind of data set: Antineuroinflammatory activity in human induced pluripotent stem cell-derived astrocytes harboring apolipoprotein E4/4 assessed reduction in TNFalpha/IL-1beta/IFNgamma-stimulated IL-8 secretion preincubated for 1 hr followed by TNFalpha/IL-1beta/IFNgamma stimulation and measured after 24 hrs. The format is functional, cell-based.
Data set [2] concerns Astrocyte. Kind of data set: Cytotoxicity against human induced pluripotent stem cell-derived astrocytes harboring apolipoprotein E4/4 assessed as effect on cell viability at 12.5 uM to 100 uM preincubated for 1 hr followed by TNFalpha/IL-1beta/IFNgamma stimulation and measured after 24 hrs by CellTiter-Glo luminescent cell viability assay. The format is cell-based.
For data set [3], the species on record is Homo sapiens. Kind of data set: Binding affinity to human recombinant full-length N-terminal thrombin-recognition site-fused His6-tagged apolipoprotein E4 (1 to 299 residue) F257A/W246R/V269A/L279Q/V287E mutant expressed in Escherichia coli BL21-(DE3)-T1R cells assessed as change in melting temperature at 1 mM incubated for 15 mins by SYPRO orange dye-based thermal shift assay.

Data set [4] is described as follows: Binding affinity to N-terminal thrombin-recognition site-fused His6-tagged human apolipoprotein E4 N-terminal domain without leader sequence (1 to 164 residues) expressed in Escherichia coli BL21-(DE3)-T1R cells by 13C-HSQC NMR spectroscopy.
Data set [5] deals with Astrocyte. Kind of data set: Antineuroinflammatory activity in human induced pluripotent stem cell-derived astrocytes harboring apolipoprotein E4/4 assessed reduction in TNFalpha/IL-1beta/IFNgamma-stimulated IL-6 secretion preincubated for 1 hr followed by TNFalpha/IL-1beta/IFNgamma stimulation and measured after 24 hrs. The format is functional, cell-based.
Data set [6] is described as follows: Binding affinity to full-length human recombinant C-terminal FLAG/His-tagged apolipoprotein E4 expressed in HEK293-6E cells by surface plasmon resonance assay. Background: Surface plasmon resonance follows binding to a sensor surface in real time, without labels.
A short description of data set [7]: Solubility of the compound in PBS by NMR method. The format is physicochemical.
For data set [8], the species on record is Homo sapiens. Kind of data set: Binding affinity to N-terminal thrombin-recognition site-fused His6-tagged human apolipoprotein E4 N-terminal domain without leader sequence (1 to 164 residues) expressed in Escherichia coli BL21-(DE3)-T1R cells assessed as breakdown of DMPG liposomes at 500 uM after 30 mins by dynamic light scattering analysis. In a few lines: (§1)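 DMPG liposome breakdown assay: large DMPG liposomes incubated with apoE protein (N-terminal domain, or full-length wild-type from mammalian cells). Breakdown into smaller discoidal complexes is read as a fall in light-scattering intensity. Liposomes alone serve as control. Compound is tested as a dose series covering 15.6 to 500 μM.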

For data set [9], the species on record is Homo sapiens. Kind of data set: Binding affinity to human recombinant full-length N-terminal thrombin-recognition site-fused His6-tagged apolipoprotein E3 (1 to 299 residue) F257A/W246R/V269A/L279Q/V287E mutant expressed in Escherichia coli BL21-(DE3)-T1R cells assessed as change in melting temperature at 5 mM incubated for 15 mins by SYPRO orange dye-based thermal shift assay. A digest of the protocol:
(§2)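 Thermal shift assay: compound added at 5 mM to full-length mutant apoE protein (apoE4 or apoE3). Stabilization is reported as the shift in melting temperature, in degrees.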

The species entered for data set [10] is Homo sapiens. Kind of data set: Binding affinity to human recombinant full-length N-terminal thrombin-recognition site-fused His6-tagged apolipoprotein E4 (1 to 299 residue) F257A/W246R/V269A/L279Q/V287E mutant expressed in Escherichia coli BL21-(DE3)-T1R cells assessed as change in melting temperature at 5 mM incubated for 15 mins by SYPRO orange dye-based thermal shift assay. A digest of the protocol: as §2

A short description of data set [11]: Binding affinity to N-terminal thrombin-recognition site-fused His6-tagged human apolipoprotein E4 N-terminal domain without leader sequence (1 to 164 residues) expressed in Escherichia coli BL21-(DE3)-T1R cells by surface plasmon resonance analysis.
The species named for data set [12] is Homo sapiens. Kind of data set: Binding affinity to full-length human recombinant C-terminal FLAG/His-tagged apolipoprotein E4 expressed in HEK293-6E cells assessed as breakdown of DMPG liposomes at 500 uM after 30 mins by dynamic light scattering analysis. The format is cell-based. A digest of the protocol:
as §1

Data set [13] is described as follows: Binding affinity to full-length human recombinant C-terminal FLAG/His-tagged apolipoprotein E3 expressed in HEK293-6E cells by surface plasmon resonance assay.

With `CN(C)CCNC(=O)c1ccc(-c2cc(Cl)cc(C3(C(=N)N)CCC3)c2)cc1`, the Activity result is “Dose-dependent effect” in [1], “Non-Toxic” in data set [2] and “Dose-dependent effect” in data set [5]. In addition, the ΔTm in data set [3] amounted to 4 °C. Besides, the Kd in data set [4] was < 5 µM.

Consider `N=C(N)C1(c2cc(Cl)cc(-c3ccc(CN)cc3)c2)CCC1`, for which, in data set [4], the Kd is < 5 µM.

As for `N=C(N)C1(c2cccc(Cl)c2)CCC1`, the Kd in data set [6] was determined as 233 µM; in [11], 205 µM; in data set [4], 900 µM; in data set [13], 890 µM. The solubility in data set [7] is ≥ 500 µM. The outcome in [8] and in data set [12] was Active. The ΔTm in data set [9] was determined as 0.5 °C; in data set [10], 4 °C.

Turning to `N=C(N)C1(c2cc(Cl)cc(-c3ccc(CO)c(Cl)c3)c2)CCC1`, the affinity in data set [4], expressed as Kd, was 8 µM.

On to `CC(C)(O)c1ccc(-c2cc(Cl)cc(C3(C(=N)N)CCC3)c2)cc1`, for which the Kd in [4] amounted to 30 µM.

`CC(=O)NCc1ccc(-c2cc(Cl)cc(C3(C(=N)N)CCC3)c2)cc1` displayed a Kd in [4] of 20 µM.

In data set [4], `CCNS(=O)(=O)c1ccc(-c2cc(Cl)cc(C3(C(=N)N)CCC3)c2)cc1` gave a Kd of 20 µM.

Consider `N=C(N)C1(c2cc(Cl)cc(-c3ccccc3)c2)CCC1`, for which, in data set [4], the Kd stood at 230 µM.

As a reminder, the ΔTm is the shift of the melting midpoint relative to a reference. By Kd is commonly meant the concentration at which binding is half-saturated. The term solubility denotes the dissolved amount per volume that the medium holds.
